High-throughput results deposited in PubChem BioAssay by Broad Institute.
This excerpt belongs to a sample that is enriched for hits.
IDH1 mut inh – inhibitors of IDH1 R132H reductase, primary screen, biochemical, plate reader, single point; 70,000 compounds, 0.18% hits; Isocitrate dehydrogenase [NADP] cytoplasmic (Homo sapiens), O75874; diaphorase/resazurin fluorescence, 60 min; inhibition, % at 10 µM; in the data active = inhibition above about 34%; inconclusive = no clear call, values can overlap the other calls; inactive = below about 11%;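 note: 0% = DMSO and 100% = no enzyme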
Target sequence (O75874 whole entry R132H): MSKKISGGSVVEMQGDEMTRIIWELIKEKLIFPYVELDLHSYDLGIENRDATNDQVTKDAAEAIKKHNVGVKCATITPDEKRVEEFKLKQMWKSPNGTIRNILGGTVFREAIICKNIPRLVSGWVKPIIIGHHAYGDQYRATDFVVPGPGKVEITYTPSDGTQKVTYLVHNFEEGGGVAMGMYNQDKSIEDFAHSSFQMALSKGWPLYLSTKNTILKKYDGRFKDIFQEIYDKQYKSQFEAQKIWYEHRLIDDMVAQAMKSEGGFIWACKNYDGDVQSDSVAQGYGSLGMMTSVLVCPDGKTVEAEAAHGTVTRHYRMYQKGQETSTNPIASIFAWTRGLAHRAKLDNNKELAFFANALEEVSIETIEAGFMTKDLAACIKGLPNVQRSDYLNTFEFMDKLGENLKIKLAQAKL
T cruzi growth-1 – T. cruzi intracellular proliferation inhibitors, primary screen, cell-based, beta-gal Tulahuen parasites, NIH3T3 host, luminescence | T. cruzi beta-gal in NIH3T3, GalScreen luminescence, 90 h | inhibition, % at 8.34 µM | 77,000 compounds, 5.9% hits | AID 624255, 2012;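 active = mean inhibition above about 93%, with at least 55% of replicates each passing it, limit read from the data, passing the limit was not always enough; inconclusive = only one of those two conditions holds; inactive = neither condition holds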
GASC1 inh – inhibitors of GASC-1 (KDM4C) histone demethylase, primary screen, biochemical, single concentration HTS; inhibition, % at 12.5 µM; GST-KDM4C 2-372, H3K9me3 peptide, LANCE TR-FRET; 96,000 compounds, 0.15% hits;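 active = mean replicate inhibition above about 25%, with at least 55% of replicates also reaching it, limit read from the data, passing the limit was not always enough; inconclusive = only one of those two conditions met; inactive = neither condition met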
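Material: GST-tagged GASC-1 (JMJD2C) catalytic fragment, aa 2-372 / Quantity: enzyme final amount 10 nM / Medium: HEPES buffer, pH 7.5, plus ascorbate / Doses: one test concentration per compound / Incubation: 30 min reaction, 60 min detection, RT / Measured by: LANCE TR-FRET / Read-out: inhibition from TR-FRET ratio decrease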
T cruzi growth-2 – T. cruzi intracellular proliferation inhibitors, confirmation, cell-based, NIH3T3 host, beta-gal parasite, luminescence, cherry-pick | shares compounds with T cruzi growth-1 | T. cruzi beta-gal in NIH3T3, GalScreen luminescence, 90 h | inhibition, % at 8.35 µM | 5,600 compounds, 72% hits | AID 651739, 2012;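 active = mean replicate inhibition above about 95% and at least 55% of replicates individually reaching it, limit read from the data; inconclusive = only one of the two criteria is met; inactive = neither criterion is met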
T cruzi growth-3 – inhibitors of intracellular T. cruzi replication, confirmation, NIH3T3 host cells, beta-gal parasites, cherry-pick, set 2 | T. cruzi beta-gal in NIH3T3, GalScreen luminescence, 90 h | shares compounds with T cruzi growth-1 | 5,600 compounds, 21% hits | AID 651740, 2012 | inhibition, % at 2.09 µM;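 active = mean inhibition above about 95%, with at least 55% of replicates also reaching it, limit read from the data; inconclusive = meets just one of the two conditions; inactive = meets neither condition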;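 note: plate controls were neutral control median for no effect and positive control median for full effect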
NIH3T3 tox – cytotoxicity in mouse NIH/3T3 fibroblasts, confirmation, cytotoxicity control for T. cruzi proliferation inhibitor project, cell-based, cherry-pick, single point; shares compounds with T cruzi growth-1; NIH/3T3 viability, CellTiter-Glo ATP luminescence, 90 h; cytotoxicity (signal decrease), % at 8.35 µM; 5,600 compounds, 14% hits; AID 651742, 2012;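 active = mean signal decrease across replicates above about 35% based on untreated-well scatter, with enough replicates individually passing, limit read from the data; inconclusive = no rule stated though some were filed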;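 note: 0% = median of neutral control wells and 100% = median of positive control wells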
3T3 cytotox 2 – NIH/3T3 fibroblast cytotoxicity, confirmation, cytotoxicity control, cell-based, cherry-pick, single point, set 2 | inhibition, % at 24.9 µM | NIH/3T3 viability, CellTiter-Glo ATP luminescence, 90 h | shares compounds with T cruzi growth-1 | 5,600 compounds, 56% hits;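 active = mean loss of cell viability signal at or above a set limit, and enough replicates individually reaching it; inconclusive = meets only the mean limit or only the replicate share; inactive = meets neither condition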;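 note: 0% = median of neutral control wells and 100% = median of positive control wells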
* = called active by the depositor.

`C[C@@H]1CCCCO[C@H](CN(C)S(=O)(=O)c2ccc(Cl)cc2)[C@H](C)CN([C@H](C)CO)C(=O)c2cc(NS(=O)(=O)c3cccs3)ccc2O1` gave T cruzi growth-1 112.3*, GASC1 inh -2.2, T cruzi growth-2 105.6*, T cruzi growth-3 96.3*, NIH3T3 tox 4.0 and 3T3 cytotox 2 -28.7.
`COC(=O)c1cc(OC)c(OC)cc1NC(=O)C(C)Oc1ccc(C(C)(C)C)cc1` (stereo not given) gave IDH1 mut inh -0.1.
Screening O=C(Nc1ccc2c(c1)[C@@H]1C[C@H](CC(=O)N3CCc4ccccc4C3)O[C@H](CO)[C@@H]1O2)Nc1ccccc1F returned IDH1 mut inh -0.5 and GASC1 inh -2.4.
`Cc1ccc(S(=O)(=O)Nc2ccc3c(c2)C(=O)N([C@H](C)CO)C[C@H](C)[C@H](CN(C)C(=O)Nc2ccc(C(F)(F)F)cc2)OCCCC[C@@H](C)O3)cc1` gave IDH1 mut inh 3.1, T cruzi growth-1 103.3*, GASC1 inh 1.4, T cruzi growth-2 104.4*, T cruzi growth-3 54.3, NIH3T3 tox 40.0* and 3T3 cytotox 2 47.9*.
For C[C@@H]1CN([C@H](C)CO)S(=O)(=O)c2ccc(C#Cc3ccccc3)cc2O[C@@H]1CN(C)C(=O)Nc1ccc2c(c1)OCO2 the results were IDH1 mut inh 0.0, T cruzi growth-1 130.2*, GASC1 inh 17.6, T cruzi growth-2 105.7*, T cruzi growth-3 106.6*, NIH3T3 tox 5.0 and 3T3 cytotox 2 4.1.
O=C(c1ccc(F)cc1)N1CCCCN2[C@H](CO)[C@H](c3ccc(/C=C/c4ccccc4)cc3)[C@@H]2C1 was read as T cruzi growth-1 110.9*, GASC1 inh -1.5, T cruzi growth-2 106.8*, T cruzi growth-3 inconclusive, NIH3T3 tox 23.3 and 3T3 cytotox 2 105.2*.
For COc1ccc(NC(=O)Nc2cccc3c2O[C@@H](CN(C)Cc2ccc(Cl)c(Cl)c2)[C@@H](C)CN([C@H](C)CO)C3=O)cc1 the results were T cruzi growth-1 inconclusive, T cruzi growth-2 110.6*, T cruzi growth-3 61.5, NIH3T3 tox -1.0 and 3T3 cytotox 2 37.6*.
CCC(=O)N1CC[C@@H]2[C@H]1c1cc(-c3ccc(C(=O)N(C)C)cc3)ccc1N[C@@H]2CO was read as T cruzi growth-1 105.1*, GASC1 inh 1.3, T cruzi growth-2 inconclusive, T cruzi growth-3 52.8, NIH3T3 tox -0.4 and 3T3 cytotox 2 14.0.
Screening C[C@@H]1CCCCO[C@@H](CN(C)CC2CC2)[C@H](C)CN([C@@H](C)CO)C(=O)c2cc(NC(=O)Nc3ccccc3)ccc2O1 returned T cruzi growth-1 82.5 and GASC1 inh 15.2.
For CC1CCc2c(sc3nnn(CC(=O)Nc4cc(Cl)ccc4Cl)c(=O)c23)C1 (stereo not given) the results were IDH1 mut inh 0.6.
Screening Cc1cccc(-c2ccc([C@@H]3[C@@H](CO)N4CCCCN(Cc5ccncc5)C[C@@H]34)cc2)c1 returned T cruzi growth-1 71.2 and GASC1 inh 2.6.
Screening O=C(C1CC1)N1CCCCN2[C@@H](CO)[C@@H](c3ccc(C#CC4CCCC4)cc3)[C@@H]2C1 returned T cruzi growth-1 44.6 and GASC1 inh 0.1.
`Cc1cccc(-c2ccc([C@@H]3[C@@H](CO)N4CCCCN(S(=O)(=O)c5cn(C)cn5)C[C@H]34)cc2)c1` gave T cruzi growth-1 102.1*, GASC1 inh -0.1, T cruzi growth-2 11.1, T cruzi growth-3 -15.5, NIH3T3 tox 9.4 and 3T3 cytotox 2 8.5.
`C[C@@H]1CN([C@@H](C)CO)C(=O)c2cc(NC(=O)Nc3ccc4c(c3)OCO4)ccc2O[C@@H]1CN(C)Cc1ccncc1` gave IDH1 mut inh 2.1, T cruzi growth-1 81.8 and GASC1 inh -0.2.
`CCC(=O)NC[C@@H]1[C@H](c2ccc(-c3cccc(F)c3)cc2)[C@H](CO)N1C(=O)CC` gave T cruzi growth-1 inconclusive, GASC1 inh -1.1, T cruzi growth-2 11.8, T cruzi growth-3 -18.8, NIH3T3 tox -8.4 and 3T3 cytotox 2 -9.5.
For CO[C@H]1CN(C)C(=O)c2ccc(NC(=O)C3CC3)cc2OC[C@@H](C)N(C(=O)c2ccccn2)C[C@H]1C the results were IDH1 mut inh 0.1, T cruzi growth-1 102.1*, GASC1 inh -1.8, T cruzi growth-2 53.3, T cruzi growth-3 17.0, NIH3T3 tox 9.4 and 3T3 cytotox 2 -0.4.
C[C@@H]1CN([C@@H](C)CO)C(=O)c2cc(NC(=O)Nc3ccc(F)cc3)ccc2O[C@@H](C)CCCCO[C@H]1CN(C)S(=O)(=O)c1cccs1 was read as IDH1 mut inh -0.8, T cruzi growth-1 56.3 and GASC1 inh -0.2.
O=C(CCCCCC(=O)Nc1ccccc1O)N/N=C/c1cccc(C(=O)O)c1 was read as IDH1 mut inh 0.5.
`Cc1cc(Br)ccc1NC(=O)CSc1nnc(-c2ccccc2O)n1-c1ccccc1` gave IDH1 mut inh 0.2.
Screening C[C@@H]1CCCCO[C@@H](CN(C)C(=O)Cc2ccccc2)[C@H](C)CN([C@@H](C)CO)C(=O)c2cc(NS(=O)(=O)c3ccc(Cl)cc3)ccc2O1 returned T cruzi growth-1 99.7*, GASC1 inh 0.4, T cruzi growth-2 106.0*, T cruzi growth-3 73.8, NIH3T3 tox 2.9 and 3T3 cytotox 2 46.6.
For N#Cc1cccc(-c2ccc([C@@H]3[C@@H](CO)N4CCCCN(C(=O)Nc5cccc(F)c5)C[C@H]34)cc2)c1 the results were T cruzi growth-1 114.9*, GASC1 inh 2.1, T cruzi growth-2 105.2*, T cruzi growth-3 65.0, NIH3T3 tox 27.3 and 3T3 cytotox 2 103.8*.
`CC(C)(c1ccc(NS(=O)(=O)C(F)(F)F)cc1)c1ccc(C(C)(C)c2cccc(NS(=O)(=O)C(F)(F)F)c2)cc1` gave IDH1 mut inh 13.8.
O=C(Nc1ccccc1)[C@H]1[C@H](CO)[C@H]2Cn3c(ccc(C4=CCCCC4)c3=O)[C@H]2N1Cc1ccccn1 was read as GASC1 inh 5.8.
